According to ChEMBL document CHEMBL1137350, “Discovery of a new class of macrocyclic antagonists to the human motilin receptor” (J Med Chem, 2006):

Legend:
Motilin receptor [1] = biological target: T1, Motilin receptor (Homo sapiens, UniProt O43193); assay: Activity at human MOTR expressed in CHO cells assessed as inhibition of motilin-induced calcium release upto 10 uM; format: functional, cell-based; settings: filed as antagonist
How it was run: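 Aequorin luminescence assay on whole CHO cells expressing cloned human motilin receptor, measuring inhibition of motilin-induced Ca2+ release. Agonist activity was also checked at concentrations up to 10 µM. Compounds were TFA salts held as 10 mM DMSO stocks at -60 °C.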

Motilin receptor [2] = biological target: T1, Motilin receptor; assay: Displacement of [125I]motilin from human MOTR
How it was run: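 Competition binding on isolated membranes expressing human motilin receptor, with radioiodinated porcine motilin ([125I]-motilin) as tracer. 11-point concentration curves gave Ki, with a top test concentration of 10 µM. Compounds came from 10 mM DMSO stocks stored at -60 °C.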

T1 sequence (O43193 whole entry): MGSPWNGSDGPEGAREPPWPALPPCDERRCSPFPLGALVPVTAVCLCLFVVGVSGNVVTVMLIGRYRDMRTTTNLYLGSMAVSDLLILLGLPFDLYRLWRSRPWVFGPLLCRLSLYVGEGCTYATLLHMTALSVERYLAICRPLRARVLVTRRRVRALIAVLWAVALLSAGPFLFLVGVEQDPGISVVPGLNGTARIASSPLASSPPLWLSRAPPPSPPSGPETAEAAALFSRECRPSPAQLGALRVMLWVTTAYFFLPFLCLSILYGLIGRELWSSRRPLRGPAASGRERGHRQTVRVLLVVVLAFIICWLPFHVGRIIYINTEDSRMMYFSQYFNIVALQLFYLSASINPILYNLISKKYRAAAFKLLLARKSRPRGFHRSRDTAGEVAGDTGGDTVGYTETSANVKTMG

Row | Structure (SMILES) | Activity (Motilin receptor [1]) | Ki (Motilin receptor [2])
1 | CCC[C@@H]1NC(=O)[C@@H](C(C)C)NC(=O)[C@@H](Cc2ccc(O)cc2)NCCc2ccccc2/C=C\CCNC1=O | Antagonist | > 10000 nM
2 | CCC[C@@H]1NC(=O)[C@@H](C(C)C)OC(=O)[C@@H](Cc2ccc(O)cc2)NCCOc2ccccc2CCCNC1=O | Antagonist | 192 nM
3 | CCC[C@@H]1NC(=O)[C@@H](C(C)C)NC(=O)[C@@H](CCCCN)NCCOc2ccccc2/C=C/CNC1=O | Antagonist | > 10000 nM
4 | CCC[C@@H]1NC(=O)[C@@H](C(C)C)NC(=O)[C@@H](Cc2ccc(O)cc2)N(C)CCOc2ccccc2CCCNC1=O | Antagonist | 2780 nM
5 | CCC[C@@H]1NC(=O)[C@@H](CO)NC(=O)[C@@H](Cc2ccc(O)cc2)NCCOc2ccccc2/C=C/CNC1=O | Antagonist | > 10000 nM
6 | CCC[C@@H]1NC(=O)[C@@H](C(C)C)NC(=O)[C@@H](Cc2ccc(O)cc2)NCCCCCCCCNC1=O | Antagonist | 1200 nM
7 | CC(C)C[C@@H]1NC(=O)[C@@H](C(C)C)NC(=O)[C@@H](Cc2ccc(O)cc2)NCCOc2ccccc2/C=C/CNC1=O | Antagonist | 62 nM
8 | CCC[C@@H]1NC(=O)[C@@H](C(C)C)NC(=O)[C@@H](Cc2ccc(O)cc2)NCCc2ccccc2/C=C/CNC1=O | Antagonist | 9730 nM
9 | CCC[C@@H]1NC(=O)[C@@H](C(C)C)NC(=O)[C@@H](Cc2ccccc2)NCCOc2ccccc2/C=C/CNC1=O | Antagonist | 78 nM
10 | CCC[C@H](NC(=O)[C@H](NC(=O)[C@H](N)Cc1ccc(O)cc1)C(C)C)C(N)=O | Antagonist | > 10000 nM
11 | CCC[C@@H]1NC(=O)[C@@H](C(C)C)NNC(=O)[C@@H](Cc2ccc(O)cc2)NCCOc2ccccc2CCCNC1=O | Antagonist | 2370 nM
12 | CCC[C@@H]1NC(=O)[C@@H](C(C)C)NC(=O)[C@@H](Cc2c[nH]c3ccccc23)NCCOc2ccccc2CCCNC1=O | Antagonist | 255 nM
13 | CC(C)[C@H]1NC(=O)[C@@H](Cc2ccc(O)cc2)NCCOc2ccccc2/C=C/CNC(=O)[C@H](C)NC1=O | Antagonist | 1390 nM
14 | CCC[C@@H]1NC(=O)[C@@H](C(C)C)NC(=O)[C@H](Cc2ccc(O)cc2)NCCOc2ccccc2/C=C/CNC1=O | Antagonist | > 10000 nM
15 | CCC[C@@H]1NC(=O)[C@@H](Cc2ccccc2)NC(=O)[C@@H](Cc2ccc(O)cc2)NCCOc2ccccc2/C=C/CNC1=O | Antagonist | 1520 nM
16 | CCC[C@@H]1NC(=O)[C@@H](C(C)C)NC(=O)[C@@H](CC2CCCCC2)NCCOc2ccccc2CCCNC1=O | Antagonist | 3250 nM
17 | CCC[C@@H]1NC(=O)[C@@H](C(C)C)NC(=O)[C@@H](Cc2ccccc2)NCCOc2ccccc2CCCNC1=O | Antagonist | 57 nM
18 | CC(C)[C@H]1NC(=O)[C@@H](Cc2ccc(O)cc2)NCCOc2ccccc2/C=C/CNC(=O)[C@H](CCCCN)NC1=O | Antagonist | 664 nM
19 | CCC[C@@H]1NC(=O)[C@@H](C(C)C)NC(=O)[C@@H](Cc2ccc(O)cc2)NCCOc2ccccc2CCCNC1=O | Antagonist | 55 nM
20 | CC(C)[C@H]1NC(=O)[C@@H](Cc2ccc(O)cc2)NCCOc2ccccc2/C=C/CNC(=O)[C@H](CO)NC1=O | Antagonist | 650 nM

Row | Structure (SMILES) | Activity (Motilin receptor [1]) | Ki (Motilin receptor [2])
21 | CCC[C@@H]1NC(=O)[C@@H](C(C)C)NC(=O)[C@@H](Cc2ccc(O)cc2)NC/C=C/CCNC1=O | Antagonist | 701 nM
22 | CCC[C@@H]1NC(=O)[C@@H](C(C)C)NC(=O)[C@@H](Cc2cccc3ccccc23)NCCOc2ccccc2CCCNC1=O | Antagonist | 8.3 nM
23 | CCC[C@@H]1NC(=O)[C@@H](C(C)C)N(C)C(=O)[C@@H](Cc2ccc(O)cc2)NCCOc2ccccc2CCCNC1=O | Antagonist | > 10000 nM
24 | CCC[C@@H]1NC(=O)[C@@H](C(C)C)NC(=O)[C@@H](Cc2ccc(O)cc2)NCCCc2ccccc2/C=C\CCNC1=O | Antagonist | 7290 nM
25 | CCC[C@@H]1NC(=O)[C@@H](C(C)C)NC(=O)[C@@H](Cc2ccc3ccccc3c2)NCCOc2ccccc2CCCNC1=O | Antagonist | 79 nM
26 | CCC[C@@H]1NC(=O)[C@@H](C(C)C)NC(=O)[C@@H](Cc2ccc(O)cc2)NCCCCc2ccccc2CCNC1=O | Antagonist | 6060 nM
27 | CCC[C@@H]1NC(=O)[C@@H](C(C)C)NC(=O)[C@@H](CCC(=O)O)NCCOc2ccccc2/C=C/CNC1=O | Antagonist | > 10000 nM
28 | CCC[C@@H]1NC(=O)[C@@H](C(C)C)NC(=O)[C@@H](Cc2csc3ccccc23)NCCOc2ccccc2CCCNC1=O | Antagonist | 11 nM
29 | CCC[C@@H]1NC(=O)[C@@H](C(C)C)NC(=O)[C@@H](Cc2ccc(O)cc2)N(C(C)=O)CCOc2ccccc2CCCNC1=O | Antagonist | 6390 nM
30 | CCC[C@@H]1NC(=O)[C@@H](C(C)C)NC(=O)[C@@H](Cc2ccc(O)cc2)NCCOc2ccccc2CCNC1=O | Antagonist | 982 nM
31 | CCC[C@@H]1NC(=O)[C@@H](C(C)C)NC(=O)[C@@H](Cc2ccc(O)cc2)NCCCc2ccccc2CCCNC1=O | Antagonist | > 10000 nM
32 | CCC[C@@H]1NC(=O)[C@@H](C)NC(=O)[C@@H](Cc2ccc(O)cc2)NCCOc2ccccc2/C=C/CNC1=O | Antagonist | 196 nM
33 | CCC[C@@H]1NC(=O)[C@@H](C(C)C)NC(=O)[C@@H](Cc2ccc(O)cc2)NCc2ccccc2CCCCNC1=O | Antagonist | > 10000 nM
34 | CCC[C@@H]1NC(=O)[C@@H](CCC(=O)O)NC(=O)[C@@H](Cc2ccc(O)cc2)NCCOc2ccccc2/C=C/CNC1=O | Antagonist | 4900 nM
35 | CCC[C@@H]1NC(=O)[C@@H](C(C)C)NC(=O)[C@@H](C)NCCOc2ccccc2/C=C/CNC1=O | Antagonist | > 10000 nM
36 | CCC[C@@H]1NC(=O)[C@H](C(C)C)NC(=O)[C@@H](Cc2ccc(O)cc2)NCCOc2ccccc2/C=C/CNC1=O | Antagonist | > 10000 nM
37 | CCC[C@@H]1NC(=O)[C@@H](C(C)C)NC(=O)[C@@H](C(C)C)NCCOc2ccccc2/C=C/CNC1=O | Antagonist | 3570 nM
38 | CCC[C@@H]1NC(=O)[C@@H](C(C)C)NC(=O)[C@@H](CCc2ccccc2)NCCOc2ccccc2CCCNC1=O | Antagonist | 1490 nM
39 | CC(C)C[C@H]1C(=O)NCCCc2ccccc2OCCN[C@H](Cc2ccc(O)cc2)C(=O)N[C@H](C(C)C)C(=O)N1C | Antagonist | 222 nM
40 | CC[C@H](C)[C@H](NC(=O)[C@@H]1CCCN1C(=O)[C@@H](NC(=O)[C@@H](N)Cc1ccccc1)C(C)C)C(=O)N[C@@H](Cc1ccccc1)C(=O)N[C@H](C(=O)N[C@@H](Cc1ccc(O)cc1)C(=O)NCC(=O)N[C@@H](CCC(=O)O)C(=O)N[C@@H](CC(C)C)C(=O)N[C@@H](CCC(N)=O)C(=O)N[C@@H](CCCNC(=N)N)C(=O)N[C@@H](CCSC)C(=O)N[C@@H](CCC(N)=O)C(=O)N[C@@H](CCC(=O)O)C(=O)N[C@@H](CCCCN)C(=O)N[C@@H](CCC(=O)O)C(=O)N[C@@H](CCCNC(=N)N)C(=O)N[C@@H](CC(N)=O)C(=O)N[C@@H](CCCCN)C(=O)NCC(=O)N[C@@H](CCC(N)=O)C(=O)O)[C@@H](C)O [MOTILIN] | – | 0.36 nM
